Reference: ChEMBL document CHEMBL1136894, “New antituberculotics originated from salicylanilides with promising in vitro activity against atypical mycobacterial strains” (Bioorg Med Chem, 2009)
Values after ≈ are worked out from the molar mass of the structure shown.

Key:
Mycobacterium avium [1] = test: Antimycobacterial activity against Mycobacterium avium CNCTC My 330/88 after 21 days; format: functional; conditions: CNCTC My 330/88, 504 h
How it was run: (§1)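 Broth dilution in Sula semisynthetic medium, compounds added as DMSO solutions at 250, 125, 62, 32, 16, 8, 4, 2 and 1. Strains came from the Czech National Collection of Type Cultures; the M. tuberculosis inoculum was diluted 10^-3. Cultures were incubated at 37 °C, and MIC was read after 7, 14 and 21 days.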

[2] = system: Mycobacterium tuberculosis; test: Antimycobacterial activity against Mycobacterium tuberculosis CNCTC My 331/88 after 14 days; format: functional; conditions: CNCTC My 331/88, 336 h; how it was run: as §1
Mycobacterium kansasii [3] = test: Antimycobacterial activity against Mycobacterium kansasii CNCTC My 235/80 after 14 days; format: functional; conditions: CNCTC My 235/80, 336 h
How it was run: (§2)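 Compounds were added as DMSO solutions to Sula semisynthetic medium at 250, 125, 62, 32, 16, 8, 4, 2 and 1 µmol/L. Two M. kansasii strains were used: CNCTC My 235/80 and clinical isolate 6509/96, each with strain dilution 10^-4. Incubation was at 37 °C, and MIC was read at 7, 14 and 21 days.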

[4] = Selectivity index, ratio of EC50 for human HCT8 cells to MIC for Mycobacterium tuberculosis CNCTC My 331/88; format: functional, HCT-8
How it was run: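 SI is EC50 in HCT-8 cells divided by the M. tuberculosis MIC. HCT-8 cells were grown in EMEM with 5% FBS at 37 °C under 5% CO₂, trypsinised and seeded at 2 × 10⁵ cells/mL. After 24 h the medium was replaced with compound in DMSO. Controls were DMSO alone and 20% DMSO. Absorbance was read at 450 nm 4 h after reagent addition, in triplicate.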

[5] = Stability assessed as half life in phosphate buffer at pH 5.5 by UV-visible spectroscopy; format: physicochemical
How it was run: (§3)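 Compound in methanolic solution (10 or 20 µL) was added to tempered 7 × 10^-2 M phosphate buffer (2 mL) at pH 7.4 or 5.5, 37 °C. The absorbance decrease at 224 nm was followed by UV/vis.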

Mycobacterium avium [6] = test: Antimycobacterial activity against Mycobacterium avium CNCTC My 330/88 after 14 days; format: functional; conditions: CNCTC My 330/88, 336 h; how it was run: as §1
Mycobacterium kansasii [7] = test: Antimycobacterial activity against Mycobacterium kansasii isolate 6509/96 after 14 days; format: functional; conditions: isolate 6509/96, 336 h; how it was run: as §2
Mycobacterium kansasii [8] = test: Antimycobacterial activity against Mycobacterium kansasii isolate 6509/96 after 7 days; format: functional; conditions: isolate 6509/96, 168 h; how it was run: as §2
Mycobacterium kansasii [9] = test: Antimycobacterial activity against Mycobacterium kansasii isolate 6509/96 after 21 days; format: functional; conditions: isolate 6509/96, 504 h; how it was run: as §2
Mycobacterium kansasii [10] = test: Antimycobacterial activity against Mycobacterium kansasii CNCTC My 235/80 after 7 days; format: functional; conditions: CNCTC My 235/80, 168 h; how it was run: as §2
[11] = Stability assessed as half life in phosphate buffer at pH 7.4 by UV-visible spectroscopy; format: physicochemical; how it was run: as §3
Mycobacterium kansasii [12] = test: Antimycobacterial activity against Mycobacterium kansasii CNCTC My 235/80 after 21 days; format: functional; conditions: CNCTC My 235/80, 504 h; how it was run: as §2
HCT-8 = test: Cytotoxicity against human HCT8 cells after 72 hrs by XTT assay; format: functional, cell-based; conditions: HCT-8, 72 h
How it was run: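 HCT-8 cells were grown in EMEM with 5% FBS at 37 °C under 5% CO2. They were harvested with trypsin, seeded at 2 × 10^5 cells/mL and left 24 h. Medium was then replaced with compound in DMSO. DMSO-only wells served as the viability control and 20% DMSO as the cytotoxic control. Reagent was added for 4 h and absorbance read at 450 nm. Triplicates; EC50 reported.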

[13] = Lipophilicity, log K by HPLC; format: physicochemical
How it was run: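 Capacity factors k were measured by RP-HPLC and log k was calculated from them.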

[14] = system: Mycobacterium tuberculosis; test: Antimycobacterial activity against Mycobacterium tuberculosis CNCTC My 331/88 after 21 days; format: functional; conditions: CNCTC My 331/88, 504 h; how it was run: as §1

SMILES	MIC (Mycobacterium avium [1])	MIC [2]	MIC (Mycobacterium kansasii [3])	Ratio [4]	half-life [5]	MIC (Mycobacterium avium [6])	MIC (Mycobacterium kansasii [7])	MIC (Mycobacterium kansasii [8])	MIC (Mycobacterium kansasii [9])	MIC (Mycobacterium kansasii [10])	half-life [11]	MIC (Mycobacterium kansasii [12])	EC50 (HCT-8)	log K [13]	MIC [14]
CC(C)[C@@H](NC(=O)OCc1ccccc1)C(=O)Oc1cc(Cl)ccc1C(=O)Nc1ccc(Cl)cc1	16 µM (≈ 8.25 µg/mL)	4 µM (≈ 2.06 µg/mL)	8 µM (≈ 4.12 µg/mL)	13.75	20.3 min	8 µM (≈ 4.12 µg/mL)	8 µM (≈ 4.12 µg/mL)	4 µM (≈ 2.06 µg/mL)	8 µM (≈ 4.12 µg/mL)	4 µM (≈ 2.06 µg/mL)	20.4 min	8 µM (≈ 4.12 µg/mL)	107 µM	0.8816	4 µM (≈ 2.06 µg/mL)
CC(C)[C@@H](NC(=O)OCc1ccccc1)C(=O)Oc1ccc(Cl)cc1C(=O)Nc1ccc(Br)cc1	16 µM (≈ 8.96 µg/mL)	2 µM (≈ 1.12 µg/mL)	8 µM (≈ 4.48 µg/mL)	33.35	14.8 min	16 µM (≈ 8.96 µg/mL)	8 µM (≈ 4.48 µg/mL)	8 µM (≈ 4.48 µg/mL)	8 µM (≈ 4.48 µg/mL)	4 µM (≈ 2.24 µg/mL)	15 min	8 µM (≈ 4.48 µg/mL)	121 µM	0.9805	4 µM (≈ 2.24 µg/mL)
